Columns and labels:
[1] = target: T1, Prostaglandin E2 receptor EP4 subtype (Homo sapiens, UniProt P35408); assay: EP4 agonist potency utilizing a stable clone of pSV40-EP4 transfected into HEK293 cells expressing EP4 receptor; assay type: functional, cell-based
Outline: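 A HEK293 stable clone carried pSV40-EP4 at about 50 fmol/mg receptor. Whole-cell cAMP assay: 1×10⁵ cells per sample were suspended in 0.2 mL HBSS with 2 mM IBMX. Compound or PGE₂ was given in DMSO at a constant final 1.8% (v/v). Incubation ran 10 min at 37 °C and was stopped by 3 min in boiling water. cAMP was read by [¹²⁵I]cAMP scintillation proximity assay.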

[2] = target: T2, Prostaglandin D2 receptor (Homo sapiens, UniProt Q13258); assay: Binding affinity towards DP receptor expressed in HEK293 ebna cells recombinantly expressing the corresponding human prostanoid cDNAs; assay type: cell-based
T2 sequence (Q13258 whole entry): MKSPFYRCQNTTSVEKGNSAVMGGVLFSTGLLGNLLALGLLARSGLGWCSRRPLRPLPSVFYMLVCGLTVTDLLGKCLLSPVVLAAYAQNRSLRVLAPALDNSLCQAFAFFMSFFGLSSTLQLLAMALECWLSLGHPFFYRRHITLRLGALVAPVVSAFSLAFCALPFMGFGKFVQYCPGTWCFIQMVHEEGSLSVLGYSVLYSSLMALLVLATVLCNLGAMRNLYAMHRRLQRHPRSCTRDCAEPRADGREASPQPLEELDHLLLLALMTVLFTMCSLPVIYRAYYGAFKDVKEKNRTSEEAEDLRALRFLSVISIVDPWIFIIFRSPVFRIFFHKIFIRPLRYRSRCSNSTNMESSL
Outline: (§1)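 Competition binding used membrane preparations, not intact cells, from HEK293ebna cells expressing each recombinant human prostanoid receptor cDNA.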

[3] = target: T3, Prostaglandin E2 receptor EP1 subtype (Homo sapiens, UniProt P34995); assay: Binding affinity towards EP1 receptor expressed in HEK293 ebna cells recombinantly expressing the corresponding human prostanoid cDNAs; assay type: cell-based; outline: as §1
T3 sequence (P34995 whole entry): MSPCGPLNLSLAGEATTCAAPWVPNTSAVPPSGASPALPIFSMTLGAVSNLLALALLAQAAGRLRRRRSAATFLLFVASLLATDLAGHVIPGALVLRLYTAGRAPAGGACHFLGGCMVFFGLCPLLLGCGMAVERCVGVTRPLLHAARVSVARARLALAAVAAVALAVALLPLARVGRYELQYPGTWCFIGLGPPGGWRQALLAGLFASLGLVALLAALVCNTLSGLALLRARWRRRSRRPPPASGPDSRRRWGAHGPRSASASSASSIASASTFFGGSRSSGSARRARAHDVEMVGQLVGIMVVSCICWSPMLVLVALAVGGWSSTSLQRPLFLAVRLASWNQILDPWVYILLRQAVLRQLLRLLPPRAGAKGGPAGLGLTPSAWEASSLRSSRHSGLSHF

Thromboxane A2 receptor = target: T4, Thromboxane A2 receptor (Homo sapiens, UniProt P21731); assay: Binding affinity towards TP receptor expressed in HEK293 ebna cells recombinantly expressing the corresponding human prostanoid cDNAs; assay type: cell-based; outline: as §1
T4 sequence (P21731 whole entry): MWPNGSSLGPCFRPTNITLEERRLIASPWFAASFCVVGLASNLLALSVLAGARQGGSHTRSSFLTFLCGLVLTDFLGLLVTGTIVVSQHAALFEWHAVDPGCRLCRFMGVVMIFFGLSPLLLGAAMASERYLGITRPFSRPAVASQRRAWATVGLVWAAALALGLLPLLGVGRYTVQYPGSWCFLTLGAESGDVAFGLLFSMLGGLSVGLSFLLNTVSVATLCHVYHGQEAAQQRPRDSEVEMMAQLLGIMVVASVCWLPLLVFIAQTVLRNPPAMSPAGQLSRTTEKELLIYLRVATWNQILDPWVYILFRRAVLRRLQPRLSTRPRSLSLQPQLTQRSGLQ

[4] = target: Prostaglandin E2 receptor EP2 subtype (Homo sapiens, UniProt P43116); assay: Binding affinity towards EP2 receptor expressed in HEK293 ebna cells recombinantly expressing the corresponding human prostanoid cDNAs; assay type: cell-based; outline: as §1
[5] = target: T1, Prostaglandin E2 receptor EP4 subtype; assay: Binding affinity towards EP4 receptor expressed in HEK293 ebna cells recombinantly expressing the corresponding human prostanoid cDNAs; assay type: cell-based
[6] = target: Prostaglandin F2-alpha receptor (Homo sapiens, UniProt P43088); assay: Binding affinity towards FP receptor expressed in HEK293 ebna cells recombinantly expressing the corresponding human prostanoid cDNAs; assay type: cell-based; outline: as §1
[7] = target: T5, Prostaglandin E2 receptor EP3 subtype (Homo sapiens, UniProt P43115); assay: Binding affinity towards EP3 receptor expressed in HEK293 ebna cells recombinantly expressing the corresponding human prostanoid cDNAs; assay type: cell-based; outline: as §1
T5 sequence (P43115 whole entry): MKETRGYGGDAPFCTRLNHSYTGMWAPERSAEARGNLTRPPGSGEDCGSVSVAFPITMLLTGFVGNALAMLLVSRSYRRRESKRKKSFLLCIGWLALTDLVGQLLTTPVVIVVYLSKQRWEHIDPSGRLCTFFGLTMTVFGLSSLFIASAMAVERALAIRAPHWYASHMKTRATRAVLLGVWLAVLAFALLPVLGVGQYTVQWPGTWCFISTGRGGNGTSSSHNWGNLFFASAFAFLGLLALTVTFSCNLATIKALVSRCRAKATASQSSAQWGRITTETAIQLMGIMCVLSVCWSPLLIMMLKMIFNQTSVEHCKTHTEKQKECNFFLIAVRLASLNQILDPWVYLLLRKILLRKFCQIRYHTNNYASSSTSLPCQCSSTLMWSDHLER

[8] = target: T1, Prostaglandin E2 receptor EP4 subtype; assay: Inhibitory activity against human EP4 receptor expressed in HEK293 ebna cells; assay type: cell-based
Prostacyclin receptor = Prostacyclin receptor (Homo sapiens, UniProt P43119); assay: Binding affinity towards IP receptor expressed in HEK293 ebna cells recombinantly expressing the corresponding human prostanoid cDNAs; assay type: cell-based; outline: as §1
[9] = Half-life after intravenous dose in rat; assay type: ADME, organism-based; details: in vivo

T1 sequence (P35408 whole entry): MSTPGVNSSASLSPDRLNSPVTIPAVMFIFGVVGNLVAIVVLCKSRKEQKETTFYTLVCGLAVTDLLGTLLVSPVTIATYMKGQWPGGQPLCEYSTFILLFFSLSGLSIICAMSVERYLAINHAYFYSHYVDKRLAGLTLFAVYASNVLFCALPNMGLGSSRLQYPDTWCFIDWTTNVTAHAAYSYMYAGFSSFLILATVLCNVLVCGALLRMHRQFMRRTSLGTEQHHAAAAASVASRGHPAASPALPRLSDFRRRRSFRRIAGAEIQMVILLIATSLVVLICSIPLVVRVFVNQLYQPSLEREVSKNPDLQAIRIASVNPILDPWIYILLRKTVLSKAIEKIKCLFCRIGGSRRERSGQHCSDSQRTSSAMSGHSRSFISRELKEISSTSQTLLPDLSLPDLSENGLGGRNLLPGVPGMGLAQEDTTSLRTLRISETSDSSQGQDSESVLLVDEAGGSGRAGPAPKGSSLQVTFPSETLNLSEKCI
Chain of Prostacyclin receptor (P43119 whole entry): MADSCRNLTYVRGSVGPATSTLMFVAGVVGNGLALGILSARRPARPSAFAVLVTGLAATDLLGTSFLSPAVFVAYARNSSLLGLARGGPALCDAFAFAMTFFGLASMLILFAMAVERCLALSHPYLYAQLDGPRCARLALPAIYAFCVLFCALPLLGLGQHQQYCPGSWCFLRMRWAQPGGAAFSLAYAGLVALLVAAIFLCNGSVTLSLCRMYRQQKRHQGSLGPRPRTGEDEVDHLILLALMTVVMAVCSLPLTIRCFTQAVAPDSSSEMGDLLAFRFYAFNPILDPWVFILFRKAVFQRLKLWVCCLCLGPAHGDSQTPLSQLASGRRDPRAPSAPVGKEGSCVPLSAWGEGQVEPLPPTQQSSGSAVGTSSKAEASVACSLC
Chain of Prostaglandin E2 receptor EP2 subtype (P43116 whole entry): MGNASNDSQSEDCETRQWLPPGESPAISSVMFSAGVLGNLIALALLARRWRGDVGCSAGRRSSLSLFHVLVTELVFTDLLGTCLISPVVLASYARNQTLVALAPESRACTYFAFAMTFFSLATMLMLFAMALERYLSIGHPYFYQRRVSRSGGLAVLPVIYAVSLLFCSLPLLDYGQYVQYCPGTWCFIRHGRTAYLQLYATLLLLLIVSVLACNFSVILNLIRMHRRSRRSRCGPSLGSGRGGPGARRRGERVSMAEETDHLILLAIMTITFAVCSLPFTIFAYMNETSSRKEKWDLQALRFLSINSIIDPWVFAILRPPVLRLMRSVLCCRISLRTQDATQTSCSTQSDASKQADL
Chain of Prostaglandin F2-alpha receptor (P43088 whole entry): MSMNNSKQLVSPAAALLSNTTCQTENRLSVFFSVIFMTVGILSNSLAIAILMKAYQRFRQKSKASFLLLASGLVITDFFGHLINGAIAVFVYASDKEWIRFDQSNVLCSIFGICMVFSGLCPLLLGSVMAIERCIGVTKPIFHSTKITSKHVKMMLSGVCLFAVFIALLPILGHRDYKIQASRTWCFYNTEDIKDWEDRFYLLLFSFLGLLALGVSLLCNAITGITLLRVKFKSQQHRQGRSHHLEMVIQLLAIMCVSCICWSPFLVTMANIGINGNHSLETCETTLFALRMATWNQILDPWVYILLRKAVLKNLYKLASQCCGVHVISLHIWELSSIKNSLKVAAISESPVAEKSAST

Row | EC50 [1] | Ki [2] | Ki [3] | Ki (Thromboxane A2 receptor) | Ki [4] | Ki [5] | Ki [6] | Ki [7] | IC50 [8] | Ki (Prostacyclin receptor) | half-life [9] | Compound
1 | 0.0025 µM | > 13 µM | > 13 µM | > 13 µM | > 13 µM | 0.0012 µM | > 13 µM | > 13 µM | 0.0014 µM | > 13 µM |  | O=C1CC[C@H](/C=C/[C@@H](O)Cc2ccccc2)N1CCCCCCc1nnn[nH]1
2 |  | > 13 µM | > 13 µM | > 13 µM | > 13 µM | 0.443 µM | > 13 µM | > 13 µM |  | > 13 µM |  | COC(=O)CSCCCCN1C(=O)CC[C@@H]1/C=C/C(O)Cc1ccccc1 (some centres not stated)
3 |  | > 13 µM | > 13 µM | > 13 µM | > 13 µM | 0.062 µM | > 13 µM | 10.6 µM |  | > 13 µM |  | CC(C)(c1ccccc1)C(O)/C=C/[C@H]1CCC(=O)N1CCCCCCC(=O)O (some centres not stated)
4 |  | > 13 µM | > 13 µM | > 13 µM | > 13 µM | 0.14 µM | > 13 µM | > 13 µM |  | > 13 µM |  | O=C(O)CCSCCCCN1C(=O)CC[C@@H]1/C=C/C(O)Cc1ccccc1 (some centres not stated)
5 |  | > 13 µM | > 13 µM | > 13 µM | > 13 µM | 0.23 µM | > 13 µM | > 13 µM |  | > 13 µM |  | O=C1CC[C@H](/C=C/[C@H](O)Cc2ccccc2)N1CCCCCCc1nnn[nH]1
6 |  | > 13 µM | > 13 µM | > 13 µM | > 13 µM | 3.5 µM | > 13 µM | > 13 µM |  | > 13 µM |  | O=C(O)CCCCCCN1C(=O)CC[C@@H]1/C=C/C(O)C1CCCCC1 (some centres not stated)
7 |  | > 13 µM | > 13 µM | > 13 µM | > 13 µM | 2.1 µM | > 13 µM | > 13 µM |  | > 13 µM |  | CC(O)(/C=C/[C@H]1CCC(=O)N1CCCCCCC(=O)O)Cc1ccccc1 (some centres not stated)
8 |  | > 13 µM | > 13 µM | > 13 µM | > 13 µM | 0.0036 µM | > 13 µM | > 13 µM |  | > 13 µM |  | COCc1cccc(CC(O)/C=C/[C@H]2CCC(=O)N2CCCCCCC(=O)O)c1 (some centres not stated)
9 |  | > 13 µM | > 13 µM | > 13 µM | > 13 µM | 0.0025 µM | > 13 µM | > 13 µM |  | > 13 µM |  | O=C1CC[C@H](/C=C/[C@@H](O)Cc2ccccc2)N1CCCCCCc1nnn[nH]1.O=C1CC[C@H](/C=C/[C@H](O)Cc2ccccc2)N1CCCCCCc1nnn[nH]1
10 |  | > 13 µM | > 13 µM | > 13 µM | > 13 µM | 1.41 µM | > 13 µM | 1.22 µM |  | > 13 µM |  | CCCCCC(O)/C=C/[C@@H]1CCC(=O)N1CCCCCCC(=O)O (some centres not stated)
11 |  | > 13 µM | > 13 µM | > 13 µM | 3 µM | 0.035 µM | > 13 µM | 2 µM |  | > 13 µM |  | CCCCCC(O)CCC1CCC(=O)N1CCCCCCC(=O)O (configuration not stated)
12 |  | > 13 µM | > 13 µM | > 13 µM | > 13 µM | 0.012 µM | > 13 µM | 3.34 µM |  | > 13 µM |  | O=C(O)CCCCCCN1C(=O)CC[C@@H]1/C=C/C(O)C1(c2ccccc2)CC1 (some centres not stated)
13 |  | > 13 µM | > 13 µM | > 13 µM | > 13 µM | 0.243 µM | > 13 µM | > 13 µM |  | > 13 µM |  | O=C1CC[C@H](/C=C/C(O)Cc2ccccc2)N1CCCCSc1nnn[nH]1 (some centres not stated)
14 |  | > 13 µM | > 13 µM | > 13 µM | 4.05 µM | 0.028 µM | > 13 µM | 0.7 µM |  | > 13 µM |  | CCCCCC(O)CC[C@H]1CCC(=O)N1CCCCCCC(=O)O (some centres not stated)
15 |  | > 13 µM | > 13 µM | > 13 µM | 6.68 µM | 0.006 µM | > 13 µM | 0.419 µM |  | > 13 µM |  | CCCCCC(O)/C=C/[C@H]1CCC(=O)N1CCCCCCC(=O)O (some centres not stated)
16 |  | > 13 µM | > 13 µM | > 13 µM | > 13 µM | 0.102 µM | > 13 µM | 2.01 µM |  | > 13 µM |  | O=C(O)CCCCCCN1C(=O)CC[C@@H]1/C=C/C(O)CCc1ccccc1 (some centres not stated)
17 |  | > 13 µM | > 13 µM | > 13 µM | > 13 µM |  | > 13 µM | > 13 µM |  | > 13 µM | < 20 min | O=C(O)CCCCCCN1C(=O)CC[C@@H]1/C=C/C(O)Cc1ccccc1 (some centres not stated)
18 |  | > 13 µM | > 13 µM | > 13 µM | > 13 µM | 0.013 µM | > 13 µM | > 13 µM |  | > 13 µM |  | O=C(O)CSCCCCN1C(=O)CC[C@@H]1/C=C/C(O)Cc1ccccc1 (some centres not stated)
19 |  | > 13 µM | > 13 µM | > 13 µM | > 13 µM | 0.066 µM | > 13 µM | > 13 µM |  | > 13 µM |  | O=C1CC[C@H](/C=C/C(O)Cc2ccccc2)N1CCCCSCc1nn[nH]n1 (some centres not stated)
20 |  | > 13 µM | > 13 µM | > 13 µM | 3.61 µM | 1.11 µM | > 13 µM | 2.32 µM |  | > 13 µM |  | CCCCCC(O)CC[C@@H]1CCC(=O)N1CCCCCCC(=O)O (some centres not stated)

Source: ChEMBL document CHEMBL1136653, “Discovery of a potent and selective agonist of the prostaglandin EP4 receptor” (Bioorg Med Chem Lett, 2003)
